The EternaBench riboswitch data

Columns and labels:
MS2 coat protein [1] = test: apparent Kd, MS2 coat protein; higher = weaker binding; RNA-MaP array; details: designed as: OFF switch for tryptophan
How it was run: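 Designs measured on fewer than 10 clusters were excluded from the data. The rest were RNAs transcribed from sequenced DNA templates on an Illumina sequencing chip and incubated at room temperature, with or without input ligand, with fluorescently labeled MS2 coat protein at 1.5 nM to 3 μM for 0.8–1.5 h at the lowest to 10–20 min at the highest concentrations. Apparent Kd is the median of the per-cluster binding-curve fits.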

MS2 coat protein [2] = test: apparent Kd, MS2 coat protein; higher = weaker binding; RNA-MaP array; FMN 200 µM where present
How it was run: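 The apparent Kd is the median of filtered binding-curve fits, one per cluster, to green signal normalised to red-channel RNA signal and control-cluster median Fmax. The clusters were on Illumina sequencing chips, and stalled E. coli RNA polymerase had transcribed the designs on them. Titration used SNAP-549-labelled MS2 coat protein from 0.7 or 1.5 nM, doubling to 3 µM, without and then with constant ligand, in 100 mM Tris-HCl pH 7.5, 80 mM KCl, 4 mM MgCl2, BSA, DTT, yeast tRNA and Tween-20.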

[3] = designed as: ON switch for flavin mononucleotide, no ligand
[4] = ligand present: flavin mononucleotide, designed as: ON switch for flavin mononucleotide
[5] = designed as: OFF switch for flavin mononucleotide, no ligand
[6] = ligand present: flavin mononucleotide, designed as: OFF switch for flavin mononucleotide

Row | Sequence | apparent Kd (MS2 coat protein [2]; [3]) | apparent Kd (MS2 coat protein [2]; [4]) | apparent Kd (MS2 coat protein [2]; [5]) | apparent Kd (MS2 coat protein [2]; [6]) | further results
1 | ACCAACCACACCCUUCACUGUUUUCGCCGCCGAGGACCGGUACGGCCGCCACUCGUACAAAGACAUGAGGAUCACCCAUGUGCCU |  |  |  |  | apparent Kd (MS2 coat protein [1]; no ligand): 14.5 nM; apparent Kd (MS2 coat protein [1]; ligand present: tryptophan): 21.4 nM
2 | CGAAUGUAGACAGGAUAUCCUGGACAUGAGGAUCACCCAUGUGCAUAAAAUGGAGAAGGGUCACGGAGGCCCUGUGGGCAGGGU | 44.4 nM | 9.21 nM |  |  | 
3 | UUGGACGUCGUACGAUAUGUAGGAUAUUCCUACAUGAGGAUCACCCAUGUUGACAUGGAAGAAGGACAGAAGGACGAUGUCCAU | 151 nM | 5.61 nM |  |  | 
4 | GGGCUCGGAGGAUAUACAAUGGGCUCGGGAAAUCGGGUCUUACAUGAGGAUCACCCAUGUAGAAGGUCGGGUCU |  |  | 22.2 nM | 47.1 nM | 
5 | GUGUAGUCAGGAUAUACAUAGGAAGAUAAUAUAAUAUAAGUACAUGAGGAUCACCCAUGUAGAAGGGACAGUGU |  |  | 38.5 nM | 53.8 nM | 
6 | GGAUCGAGUGUGAGGAUAUACCUAUGGAUACAUAGGUAGAAGGCACAUGAGGAUCACCCAUGUGUUCCCGGUCC |  |  | 43.4 nM | 368 nM | 
7 | GCGGUUACGGUUGGCACUUAGCGAGAGGAUAUGGUAAGCUGGACAUGAGGAUCACCCAUGUACUAUCAGAAGGCUCGAGCACGC | 7.94 nM | 9.15 nM |  |  | 
8 | GGAAAGUAAGGAUAUGCGAACAAACAAACAAACAAAAGGGAACAUGAGGAUCACCCAUGUAGAAGGUGCAAACA |  |  | 46.3 nM | 35.9 nM | 
9 | GUAGUGUAGUGAGGAUAUACGAGAUCGAUAGAUCGGCGAUCCAUAUAUACAUGAGGAUCACCCAUGUAGAAGGCACUUCACUAC |  |  | 7.5 nM | 91.5 nM | 
10 | CGGAAUUGUACAGGAUAUGAGGGUGCCUGAGCCUCAGAAGGGUAGACCGACAUGAGGAUCACCCAUGUAUGUGGAUAACGUCCG | 75.5 nM | 336 nM |  |  | 
11 | GCGCCAUUGCAAGGAUAUCCUACAGAGGGUGCAGGAGAAGGUGCAUUGGUGAGACUAUAGGACAUGAGGAUCACCCAUGUACCU | 14.8 nM | 17.9 nM |  |  | 
12 | ACAUGAGGAUCACCCAUGUUCACAUAGGAUAUUGAUUAUAUUGGUUUAAGAAUAGUAAUUAACCUCAAGAAGGAUGCCUGAUCU | 14.9 nM | 12 nM |  |  | 
13 | GGCAAGUGAGGAUAUCACCACGGCGUGGGCACCACGGCCAGUGAGAAGGCACAUGAGGAUCACCCAUGUGAUCA |  |  | 88 nM | 541 nM | 
14 | AUGGUACAUGAGGAUCACCCAUGUUAGGAUAUCGCGUGUUCUAAAACUAAGAGAUACACGAGAAGGGACGACAU |  |  | 90.2 nM | 67.7 nM | 
15 | GCGUUACAUGAGGAUCACCCAUGUGAGGAUAUGGUUCGGUACUGUCCUGUCGCGUACUCCAGAAGGCACGUGUG |  |  | 47.6 nM | 104 nM | 
16 | GCUAUUGAUGUAGGAUAUGAUAUAGAAACUAUGUCAGAAGGACAUGAGGAUCACCCAUGUCAAUGGAUGGAGAGAAGAAAUGGC |  |  | 47.8 nM | 59.2 nM | 
17 | CUCGCGUUAGGAUAUGCUAGCUGAGAAUAAUCUGCAGCGGUGCAGAAGGAACAUGAGGAUCACCCAUGUAGGGA |  |  | 278 nM | 43.6 nM | 
18 | GGUGUGCAGCAGGAUAUCCAUCCGCGGUAUGGUGGAGAAGGGCUGACAUGAGGAUCACCCAUGUGCGUCCUAGG |  |  | 40.3 nM | 133 nM | 
19 | CUUGUUUAUGUAGGAUAUGCCUGGCGUGCCUUUGCAGAAGGACAUGAGGAUCACCCAUGUAGUAUGAGGCUUACCCUUGUCGCC |  |  | 28.2 nM | 24.5 nM | 
20 | GGGAGACAUGAGGAUCACCCAUGUGAAAACGUGCGAGGAUAUCAAUGGAAACCAUACUGUUGAGAAGGCGUUUGUC | 100 nM | 55 nM |  |  | 
21 | CUUCAAGAUGUGAGGAUAUCGCCGAUGAGGAUAGUUGAGAAGGUACAUGAGGAUCACCCAUGUAGGCUGGGUUU |  |  | 31.9 nM | 42.1 nM | 
22 | GGGUACAUCGGAGGAUAUCAUGUAAAUACAUGAGGAUCACCCAUGUCGAUGGACACAUCGGAGAUUGAGAAGGCCGAUGUACCG | 14.5 nM | 5.27 nM |  |  | 
23 | GCAUUGAUAACAGGAUAUAUGUUUCCUACAUGAGGAUCACCCAUGUAGGUGAUCAGCCGCGAAAAGUAGAAGGGUUAUCAAUGC | 18 nM | 16.7 nM |  |  | 
24 | GGACAUUUACAGAAGGGCAAGCUCGAAAGCGGAGAACGCGAACGAGCUUGCAGGAUAUGUUGAACAUGAGGAUCACCCAUGUCU |  | 7.08 nM |  |  | 
25 | CGUGACGACAUAGGAUAUUGAUACAUGAGGAUCACCCAUGUCACCCAUUUAUAUAUUAGUGAUGACAAGAAGGAUGUGGUCACG | 33.3 nM | 7.13 nM |  |  | 
26 | UAUACUUACGAAGGAUAUGGUUACAUGAGGAUCACCCAUGUAUGUAUAUUGAUCUUGUAUCUUAACCAGAAGGUCGUCACUAUA |  |  | 26.3 nM | 23.4 nM | 
